Data from ChEMBL document CHEMBL1122050, “Synthesis of prostanoids with bicyclo[2.2.1]heptane, bicyclo[3.1.1]heptane, and bicyclo[2.2.2]octane ring systems. Activities of 15-hydroxy epimers on human platelets” (J Med Chem, 1982).
Calls of active or inactive are those of the source.

Experiments:
[1] = species on record: Homo sapiens; test: Compound was evaluated for aggregation properties on human platelets at 10/2.9 uM (Dose ratio defined as the ratio of the concentrations of the agonist producing recorder unit responses in the presence and in the absence of the inhibitor); Inhibition; format: functional
[2] = species on record: Homo sapiens; test: Compound was evaluated for aggregation properties on human platelets at 2.5/4.8 uM (Dose ratio defined as the ratio of the concentrations of the agonist producing recorder unit responses in the presence and in the absence of the inhibitor); In hibition; format: functional, organism-based
[3] = species on record: Homo sapiens; test: Compound was evaluated for aggregation properties on human platelets at 10/25 uM (Dose ratio defined as the ratio of the concentrations of the agonist producing recorder unit responses in the presence and in the absence of the inhibitor); Inhi bition; format: functional, organism-based
[4] = species on record: Homo sapiens; test: Compound was evaluated for aggregation properties on human platelets at 10/1.5 uM (Dose ratio defined as the ratio of the concentrations of the agonist producing recorder unit responses in the presence and in the absence of the inhibitor); Inhi bition
[5] = species on record: Homo sapiens; test: Compound was evaluated for aggregation properties on human platelets at 20 uM (highest concentration tested); No effect; format: functional, organism-based
[6] = species on record: Homo sapiens; test: Compound was evaluated for aggregation properties on human platelets at 80 uM (highest concentration tested); Shape change only; format: functional, organism-based
[7] = species on record: Homo sapiens; test: Compound was evaluated for aggregation properties on human platelets at 10/1.4 uM (Dose ratio defined as the ratio of the concentrations of the agonist producing recorder unit responses in the presence and in the absence of the inhibitor); Inhibition; format: functional
[8] = species on record: Homo sapiens; test: Compound was evaluated for aggregation properties on human platelets at 0.72 uM; Irreversible; format: functional
Procedure, shortened: (§1)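 Citrated human platelet-rich plasma mixed with Krebs solution and 0.9% NaCl, preincubated 2 min at 37 °C. Aggregation recorded in a Born-type aggregometer. The value is the concentration giving a primary aggregation response of 20 chart-recorder units; irreversible aggregation corresponds to 80–90 units. Each value is the mean of single determinations on PRP from at least three donors.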

[9] = species on record: Homo sapiens; test: Compound was evaluated for aggregation properties on human platelets at 0.19 uM; Irreversible; format: functional; procedure, shortened: as §1
[10] = species on record: Homo sapiens; test: Compound was evaluated for aggregation properties on human platelets at 3.5 uM; Irreversible; format: functional; procedure, shortened: as §1
[11] = species on record: Homo sapiens; test: Compound was evaluated for aggregation properties on human platelets at 0.23 uM; Irreversible.; format: functional; procedure, shortened: as §1
[12] = species on record: Homo sapiens; test: Compound was evaluated for aggregation properties on human platelets at 20 uM (highest concentration tested); Shape change only; format: functional, organism-based
[13] = species on record: Homo sapiens; test: Compound was evaluated for aggregation properties on human platelets at 1.3 uM; Irreversible; format: functional; procedure, shortened: as §1
[14] = species on record: Homo sapiens; test: Compound was evaluated for aggregation properties on human platelets at 5 uM; Reversible; format: functional; procedure, shortened: as §1
[15] = species on record: Homo sapiens; test: Compound was evaluated for aggregation properties on human platelets at 0.14 uM; Irreversible; format: functional; procedure, shortened: as §1
[16] = species on record: Homo sapiens; test: Compound was evaluated for aggregation properties on human platelets at 80 uM (highest concentration tested); No effect; format: functional, organism-based
[17] = species on record: Homo sapiens; test: Compound was evaluated for aggregation properties on human platelets at 0.31 uM; Irreversible; format: functional; procedure, shortened: as §1
[18] = species on record: Homo sapiens; test: Compound was evaluated for aggregation properties on human platelets at 15 uM; Reversible; format: functional; procedure, shortened: as §1
[19] = species on record: Homo sapiens; test: Compound was evaluated for aggregation properties on human platelets at 0.26 uM; Irreversible; format: functional; procedure, shortened: as §1
[20] = species on record: Homo sapiens; test: Compound was evaluated for aggregation properties on human platelets at 1.7 uM; Irreversible; format: functional; procedure, shortened: as §1
[21] = species on record: Homo sapiens; test: Compound was evaluated for aggregation properties on human platelets at 10/1.3 uM (Dose ratio defined as the ratio of the concentrations of the agonist producing recorder unit responses in the presence and in the absence of the inhibitor); Inhibition; format: functional
[22] = species on record: Homo sapiens; test: Compound was evaluated for aggregation properties on human platelets at 6.2 uM; Irreversible; format: functional; procedure, shortened: as §1
[23] = species on record: Homo sapiens; test: Compound was evaluated for aggregation properties on human platelets at 10 uM (highest concentration tested); No effect; format: functional, organism-based

CCCCC[C@@H](O)/C=C/[C@H]1C2CCC(CC2)[C@@H]1C/C=C\CCCC(=O)O was tested, and the Aggregation response [1] was “Inhibition”.
CCCCC[C@H](O)/C=C/[C@H]1C2CC([C@@H]1C/C=C\CCCC(=O)O)C2(C)C (some centres undefined) was tested, and the Aggregation response [2] was “Inhibition” and the Aggregation response [3] was “Inhibition”.
In the case of CCCCC[C@@H](O)/C=C/[C@H]1C2CCC(C2)[C@@H]1C/C=C\CCCC(=O)O (some centres undefined), the Aggregation response [4] is reported as “Inhibition”.
With CCCCCC(=O)/C=C/[C@H]1C2COC(C2)[C@@H]1C/C=C\CCCC(=O)O (some centres undefined) the Aggregation response [5] was “inactive”.
In the case of O=C(O)CCC/C=C\C[C@H]1C2C=CC(C2)[C@@H]1/C=C/[C@@H](O)CCc1ccc(Cl)cc1 (some centres undefined), the Aggregation response [6] is reported as “Shape change only”.
For CCCCC[C@@H](O)/C=C/[C@H]1C2CC([C@@H]1C/C=C\CCCC(=O)O)C2(C)C (some centres undefined), the Aggregation response [7] was “Inhibition”.
O=C(O)CCC/C=C\C[C@H]1C2CCC(C2)[C@@H]1/C=C/[C@@H](O)COc1ccc(Cl)cc1 (some centres undefined) was tested, and the Aggregation response [8] was “Irreversible”.
O=C(O)CCC/C=C\C[C@H]1C2C=CC(C2)[C@@H]1/C=C/[C@@H](O)COc1ccc(F)cc1 (some centres undefined) was tested, and the Aggregation response [9] was “Irreversible”.
For O=C(O)CCC/C=C\C[C@H]1C2CCC(C2)[C@@H]1/C=C/[C@H](O)COc1ccc(Cl)cc1 (some centres undefined), the Aggregation response [10] was “Irreversible”.
For CCCCC[C@H](O)/C=C/[C@H]1C2CC(CO2)[C@@H]1C/C=C\CCCC(=O)O (some centres undefined), the Aggregation response [11] was “Irreversible”.
For CCCCC[C@@H](O)/C=C/[C@H]1C2COC(C2)[C@@H]1C/C=C\CCCC(=O)O (some centres undefined), the Aggregation response [12] was “Shape change only”.
CCCCC[C@H](O)/C=C/[C@H]1C2CCC(CC2)[C@@H]1C/C=C\CCCC(=O)O was tested, and the Aggregation response [13] was “Irreversible”.
In the case of CC1(C)C2CC1[C@H](C/C=C\CCCC(=O)O)[C@H]2/C=C/[C@H](O)COc1ccc(F)cc1 (some centres undefined), the Aggregation response [14] is reported as “Reversible”.
O=C(O)CCC/C=C\C[C@H]1C2CCC(C2)[C@@H]1/C=C/[C@@H](O)COc1ccc(F)cc1 (some centres undefined) was tested, and the Aggregation response [15] was “Irreversible”.
O=C(O)CCC/C=C\C[C@H]1C2C=CC(C2)[C@@H]1/C=C/[C@H](O)CCc1ccc(Cl)cc1 (some centres undefined) was tested, and the Aggregation response [16] was “inactive”.
For CC1(C)C2CC1[C@H](C/C=C\CCCC(=O)O)[C@H]2/C=C/[C@@H](O)COc1ccc(F)cc1 (some centres undefined), the Aggregation response [17] was “Irreversible”.
CCCCC[C@H](O)/C=C/[C@H]1C2CCC(C2)[C@@H]1C/C=C\CCCC(=O)O (some centres undefined) was tested, and the Aggregation response [18] was “Reversible”.
For CCCCC[C@H](O)/C=C/[C@H]1C2COC(C2)[C@@H]1C/C=C\CCCC(=O)O (some centres undefined), the Aggregation response [19] was “Irreversible”.
With O=C(O)CCC/C=C\C[C@H]1C2CCC(C2)[C@@H]1/C=C/[C@H](O)COc1ccc(F)cc1 (some centres undefined) the Aggregation response [13] was “Irreversible”.
With O=C(O)CCC/C=C\C[C@H]1C2C=CC(C2)[C@@H]1/C=C/[C@H](O)COc1ccc(F)cc1 (some centres undefined) the Aggregation response [20] was “Irreversible”.
With CCCCC[C@@](C)(O)/C=C/[C@H]1C2CCC(C2)[C@@H]1C/C=C\CCCC(=O)O (some centres undefined) the Aggregation response [21] was “Inhibition”.
For CCCCC[C@](C)(O)/C=C/[C@H]1C2CCC(C2)[C@@H]1C/C=C\CCCC(=O)O (some centres undefined), the Aggregation response [22] was “Irreversible”.
In the case of O=C(O)CCC/C=C\C[C@H]1C2C=CC(C2)[C@@H]1/C=C/C(=O)COc1ccc(F)cc1 (some centres undefined), the Aggregation response [23] is reported as “inactive”.
